Laboratory results taken from ChEMBL document CHEMBL3856229, “Hybrid Antibiotic Overcomes Resistance in P. aeruginosa by Enhancing Outer Membrane Penetration and Reducing Efflux” (J Med Chem, 2016).
Values after ≈ are worked out from the molar mass of the structure shown.

Key:
Pseudomonas aeruginosa [1] = test: Antibacterial activity against multidrug-resistant/tobramycin-susceptible Pseudomonas aeruginosa isolate 86052; type: functional
Staphylococcus aureus [2] = test: Antibacterial activity against Staphylococcus aureus ATCC 29213 after 24 hrs by microtitre broth dilution method; type: functional; settings: ATCC 29213, 24 h
Staphylococcus aureus [3] = test: Antibacterial activity against methicillin-resistant Staphylococcus aureus ATCC 33592 after 24 hrs by microtitre broth dilution method; type: functional; settings: ATCC 33592, 24 h
[4] = tested on: Staphylococcus epidermidis; test: Antibacterial activity against methicillin-susceptible Staphylococcus epidermidis isolate CANWARD-2008 81388 after 24 hrs by microtitre broth dilution method; type: functional; settings: isolate CANWARD-2008 81388, 24 h
[5] = tested on: Staphylococcus epidermidis; test: Antibacterial activity against methicillin-resistant Staphylococcus epidermidis isolate CAN-ICU 61589 after 24 hrs by microtitre broth dilution method; type: functional; settings: isolate CAN-ICU 61589, 24 h
Enterococcus faecalis = test: Antibacterial activity against Enterococcus faecalis ATCC 29212 after 24 hrs by microtitre broth dilution method; type: functional; settings: ATCC 29212, 24 h
Enterococcus faecium = test: Antibacterial activity against Enterococcus faecium ATCC 27270 after 24 hrs by microtitre broth dilution method; type: functional; settings: ATCC 27270, 24 h
Streptococcus pneumoniae = test: Antibacterial activity against Streptococcus pneumoniae ATCC 49619 after 24 hrs by microtitre broth dilution method; type: functional; settings: ATCC 49619, 24 h
Escherichia coli [6] = test: Antibacterial activity against gentamicin-resistant Escherichia coli isolate CAN-ICU 61714 after 24 hrs by microtitre broth dilution method; type: functional; settings: isolate CAN-ICU 61714, 24 h
Escherichia coli [7] = test: Antibacterial activity against amikacin-resistant Escherichia coli isolate CAN-ICU 63074 after 24 hrs by microtitre broth dilution method; type: functional; settings: isolate CAN-ICU 63074, 24 h
Escherichia coli [8] = test: Antibacterial activity against gentamicin/tobramycin/ciprofloxacin-resistant Escherichia coli isolate CANWARD-2011 97615 harboring AAC3-2A after 24 hrs by microtitre broth dilution method; type: functional; settings: isolate CANWARD-2011 97615, 24 h
Pseudomonas aeruginosa [9] = test: Antibacterial activity against Pseudomonas aeruginosa ATCC 27853 after 24 hrs by microtitre broth dilution method; type: functional; settings: ATCC 27853, 24 h
Pseudomonas aeruginosa [10] = test: Antibacterial activity against gentamicin-resistant Pseudomonas aeruginosa isolate CAN-ICU 62308 after 24 hrs by microtitre broth dilution method; type: functional; settings: isolate CAN-ICU 62308, 24 h
Pseudomonas aeruginosa [11] = test: Antibacterial activity against gentamicin/tobramycin-resistant Pseudomonas aeruginosa isolate CANWARD-2011 96846 after 24 hrs by microtitre broth dilution method; type: functional; settings: isolate CANWARD-2011 96846, 24 h
[12] = tested on: Stenotrophomonas maltophilia; test: Antibacterial activity against Stenotrophomonas maltophilia isolate CAN-ICU 62584 after 24 hrs by microtitre broth dilution method; type: functional; settings: isolate CAN-ICU 62584, 24 h
Acinetobacter baumannii = test: Antibacterial activity against Acinetobacter baumannii isolate CAN-ICU 63169 after 24 hrs by microtitre broth dilution method; type: functional; settings: isolate CAN-ICU 63169, 24 h
Klebsiella pneumoniae = test: Antibacterial activity against Klebsiella pneumoniae ATCC 13883 after 24 hrs by microtitre broth dilution method; type: functional; settings: ATCC 13883, 24 h
Pseudomonas aeruginosa [13] = test: Antibacterial activity against multidrug/extremely drug-resistant/colistin-susceptible Pseudomonas aeruginosa isolate 100036; type: functional
Pseudomonas aeruginosa [14] = test: Antibacterial activity against multidrug/extremely drug-resistant/colistin-susceptible Pseudomonas aeruginosa isolate 101885; type: functional
Pseudomonas aeruginosa [15] = test: Antibacterial activity against multidrug/extremely drug-resistant/colistin-susceptible Pseudomonas aeruginosa isolate 259-96918; type: functional
Pseudomonas aeruginosa [16] = test: Antibacterial activity against multidrug/extremely drug-resistant/colistin-susceptible Pseudomonas aeruginosa isolate 260-97103; type: functional
Pseudomonas aeruginosa [17] = test: Antibacterial activity against multidrug/extremely drug-resistant/colistin-susceptible Pseudomonas aeruginosa isolate 262-101856; type: functional
Pseudomonas aeruginosa [18] = test: Antibacterial activity against multidrug/extremely drug-resistant/colistin-susceptible Pseudomonas aeruginosa isolate 264-104354; type: functional
Pseudomonas aeruginosa [19] = test: Antibacterial activity against pandrug-resistant Pseudomonas aeruginosa isolate 91433; type: functional
Pseudomonas aeruginosa [20] = test: Antibacterial activity against pandrug-resistant Pseudomonas aeruginosa isolate 101243; type: functional
Pseudomonas aeruginosa [21] = test: Antibacterial activity against Pseudomonas aeruginosa PAO1; type: functional
Pseudomonas aeruginosa [22] = test: Antibacterial activity against multidrug-resistant/tobramycin-susceptible Pseudomonas aeruginosa isolate 86053; type: functional
Pseudomonas aeruginosa [23] = test: Antibacterial activity against multidrug-resistant/tobramycin-susceptible Pseudomonas aeruginosa isolate 86067; type: functional
Pseudomonas aeruginosa [24] = test: Antibacterial activity against multidrug-resistant/tobramycin-susceptible Pseudomonas aeruginosa isolate 86079; type: functional
Pseudomonas aeruginosa [25] = test: Antibacterial activity against multidrug-resistant/tobramycin-susceptible Pseudomonas aeruginosa isolate 86141; type: functional
Pseudomonas aeruginosa [26] = test: Antibacterial activity against multidrug-resistant/tobramycin-susceptible Pseudomonas aeruginosa isolate 92014; type: functional
Pseudomonas aeruginosa [27] = test: Antibacterial activity against multidrug-resistant/tobramycin-susceptible Pseudomonas aeruginosa isolate 108590; type: functional
Pseudomonas aeruginosa [28] = test: Antibacterial activity against multidrug-resistant/tobramycin-susceptible Pseudomonas aeruginosa isolate 79199; type: functional
Pseudomonas aeruginosa [29] = test: Antibacterial activity against multidrug-resistant/tobramycin-susceptible Pseudomonas aeruginosa isolate 80621; type: functional
Pseudomonas aeruginosa [30] = test: Antibacterial activity against multidrug-resistant/tobramycin-susceptible Pseudomonas aeruginosa isolate 83182; type: functional
Pseudomonas aeruginosa [31] = test: Antibacterial activity against multidrug-resistant/tobramycin-susceptible Pseudomonas aeruginosa isolate 84745; type: functional
Pseudomonas aeruginosa [32] = test: Antibacterial activity against multidrug-resistant/tobramycin-susceptible Pseudomonas aeruginosa isolate 85322; type: functional
Escherichia coli [33] = test: Antibacterial activity against Escherichia coli ATCC 25922 after 24 hrs by microtitre broth dilution method; type: functional; settings: ATCC 25922, 24 h
Pseudomonas aeruginosa [34] = test: Antibacterial activity against extremely drug-resistant Pseudomonas aeruginosa isolate 104354 infected in Galleria mellonella assessed as larvae survival at 50 mg/kg administered as single dose measured after 24 hrs (reference value: 27 %); type: functional; settings: isolate 104354, 24 h
Method in brief: (§1)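 Galleria mellonella larvae were infected with 10^6 CFU of XDR P. aeruginosa #104354, resistant to all antipseudomonal classes except colistin. A single injected drug dose was given 2 h post-infection: 50 mg/kg with survival read at 24 h, or 75 mg/kg with survival read at 96 h. Controls were infected untreated larvae and PBS-injected larvae. Two independent experiments of 15 larvae each (n = 30).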

Pseudomonas aeruginosa [35] = test: Antibacterial activity against extremely drug-resistant Pseudomonas aeruginosa isolate 104354 infected in Galleria mellonella assessed as larvae survival at 75 mg/kg administered as single dose measured after 96 hrs; type: functional; settings: isolate 104354, 96 h; method in brief: as §1
Pseudomonas aeruginosa [36] = test: Induction of cytoplasmic membrane depolarization in Pseudomonas aeruginosa PAO1 by DiSC3(5) dye based fluorescence assay; type: functional
[37] = Inhibition of circular DNA translation in Escherichia coli S30 extract after 60 mins by luciferase reporter gene assay
Method in brief: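 Translation was run in an E. coli S30 extract with a luciferase read-out. Luminescence is expressed as a percentage of the no-antibiotic control, taken as 100%.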

Pseudomonas aeruginosa [38] = test: Ratio of MIC for Pseudomonas aeruginosa PAO1 after 25 serial passages to MIC for Pseudomonas aeruginosa PAO1 prior to 25 serial passages; type: functional
Method in brief: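 P. aeruginosa PAO1 exposed to sub-inhibitory (0.5 x MIC) drug over successive subcultures as a resistance-selection procedure. MIC compared after versus before passaging.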

With `NC[C@H]1O[C@H](O[C@H]2[C@H](O)[C@@H](O[C@H]3O[C@H](CO)[C@@H](O)[C@H](N)[C@H]3O)[C@H](N)C[C@@H]2N)[C@H](N)C[C@@H]1O` [TOBRAMYCIN] the MIC (Pseudomonas aeruginosa [1]) was 1 µg/mL (≈ 2.14 µM), the MIC (Staphylococcus aureus [2]) was at most 0.25 µg/mL and the MIC (Staphylococcus aureus [3]) was at most 0.25 µg/mL. The MIC [4] was at most 0.25 µg/mL, the MIC [5] was 1 µg/mL (≈ 2.14 µM) and the MIC (Enterococcus faecalis) was 8 µg/mL (≈ 17.1 µM). It also gave an MIC (Enterococcus faecium) of 8 µg/mL (≈ 17.1 µM), an MIC (Streptococcus pneumoniae) of 2 µg/mL (≈ 4.28 µM) and an MIC (Escherichia coli [6]) of 8 µg/mL (≈ 17.1 µM). For the same molecule, the MIC (Escherichia coli [7]) was 8 µg/mL (≈ 17.1 µM), the MIC (Escherichia coli [8]) was 128 µg/mL (≈ 274 µM) and the MIC (Pseudomonas aeruginosa [9]) was 0.5 µg/mL (≈ 1.07 µM). The MIC (Pseudomonas aeruginosa [10]) was 16 µg/mL (≈ 34.2 µM), the MIC (Pseudomonas aeruginosa [11]) was 256 µg/mL (≈ 548 µM) and the MIC [12] was over 512 µg/mL. For the same molecule, the MIC (Acinetobacter baumannii) was 32 µg/mL (≈ 68.4 µM), the MIC (Klebsiella pneumoniae) was at most 0.25 µg/mL and the MIC (Pseudomonas aeruginosa [13]) was 64 µg/mL (≈ 137 µM). For the same molecule, the MIC (Pseudomonas aeruginosa [14]) was under 0.5 µg/mL, the MIC (Pseudomonas aeruginosa [15]) was over 64 µg/mL and the MIC (Pseudomonas aeruginosa [16]) was 32 µg/mL (≈ 68.4 µM). For the same molecule, the MIC (Pseudomonas aeruginosa [17]) was over 64 µg/mL, the MIC (Pseudomonas aeruginosa [18]) was over 64 µg/mL and the MIC (Pseudomonas aeruginosa [19]) was 8 µg/mL (≈ 17.1 µM). The MIC (Pseudomonas aeruginosa [20]) was over 64 µg/mL, the MIC (Pseudomonas aeruginosa [21]) was 0.5 µg/mL (≈ 1.07 µM) and the MIC (Pseudomonas aeruginosa [22]) was 1 µg/mL (≈ 2.14 µM). The MIC (Pseudomonas aeruginosa [23]) was over 64 µg/mL, the MIC (Pseudomonas aeruginosa [24]) was 2 µg/mL (≈ 4.28 µM) and the MIC (Pseudomonas aeruginosa [25]) was 1 µg/mL (≈ 2.14 µM). The MIC (Pseudomonas aeruginosa [26]) was 1 µg/mL (≈ 2.14 µM), the MIC (Pseudomonas aeruginosa [27]) was 4 µg/mL (≈ 8.56 µM) and the MIC (Pseudomonas aeruginosa [28]) was 2 µg/mL (≈ 4.28 µM). The MIC (Pseudomonas aeruginosa [29]) was 2 µg/mL (≈ 4.28 µM), the MIC (Pseudomonas aeruginosa [30]) was 1 µg/mL (≈ 2.14 µM) and the MIC (Pseudomonas aeruginosa [31]) was 1 µg/mL (≈ 2.14 µM). It also gave an MIC (Pseudomonas aeruginosa [32]) of 1 µg/mL (≈ 2.14 µM), an MIC (Escherichia coli [33]) of 0.5 µg/mL (≈ 1.07 µM) and a survival at 50 mg/kg (Pseudomonas aeruginosa [34]) of 20%. The survival at 75 mg/kg (Pseudomonas aeruginosa [35]) was 0%, the Activity (Pseudomonas aeruginosa [36]) was “Dose-dependent effect” and the IC50 [37] was 6.2 nM. It also gave a Ratio (Pseudomonas aeruginosa [38]) of 512.
